Tests used:
[1] = tier 1 DMPK panel; assay type: in vitro ADME; conditions: compared with 10b
[2] = biological target: rat mGlu3 (Rattus norvegicus, UniProt P31422); assay type: cell-based
Outline: (§1)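 Kinetic plate-based calcium fluorescence readout in cells expressing mGlu2 or mGlu3. For IC50, the test compound was titrated from 1 nM upward against an EC76 of glutamate at mGlu2 or an EC87 at mGlu3. For mechanism, the test compound was held at several fixed concentrations while glutamate was titrated from 1 nM upward, and shifts in the glutamate curve were assessed. Three independent experiments.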

[3] = predicted hepatic clearance, human; assay type: in vitro ADME
[4] = predicted hepatic clearance, rat; assay type: in vitro ADME
[5] = biological target: rat mGlu2 (Rattus norvegicus, UniProt P31421); assay type: cell-based
Outline: as §1

[6] = biological target: mGlu2 (Rattus norvegicus, UniProt P31421); assay: mGlu family selectivity screen, fold-shift of glutamate response; assay type: cell-based; conditions: 10 μM
[7] = system: the other mGlus; assay: mGlu family selectivity screen, fold-shift of glutamate response; assay type: cell-based; conditions: 10 μM
Outline: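 Fold-shift of glutamate-evoked signaling measured at group I and group III mGlu receptors. Group I receptors read out by calcium response; group III receptors read out by GIRK response.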

[8] = biological target: mGlu3 (Rattus norvegicus, UniProt P31422); assay: mGlu family selectivity screen, fold-shift of glutamate response; assay type: cell-based; conditions: 10 μM
[9] = fixed concentrations against glutamate 1 nM – 30 μM

Sequence of rat mGlu2 (P31421 19-872): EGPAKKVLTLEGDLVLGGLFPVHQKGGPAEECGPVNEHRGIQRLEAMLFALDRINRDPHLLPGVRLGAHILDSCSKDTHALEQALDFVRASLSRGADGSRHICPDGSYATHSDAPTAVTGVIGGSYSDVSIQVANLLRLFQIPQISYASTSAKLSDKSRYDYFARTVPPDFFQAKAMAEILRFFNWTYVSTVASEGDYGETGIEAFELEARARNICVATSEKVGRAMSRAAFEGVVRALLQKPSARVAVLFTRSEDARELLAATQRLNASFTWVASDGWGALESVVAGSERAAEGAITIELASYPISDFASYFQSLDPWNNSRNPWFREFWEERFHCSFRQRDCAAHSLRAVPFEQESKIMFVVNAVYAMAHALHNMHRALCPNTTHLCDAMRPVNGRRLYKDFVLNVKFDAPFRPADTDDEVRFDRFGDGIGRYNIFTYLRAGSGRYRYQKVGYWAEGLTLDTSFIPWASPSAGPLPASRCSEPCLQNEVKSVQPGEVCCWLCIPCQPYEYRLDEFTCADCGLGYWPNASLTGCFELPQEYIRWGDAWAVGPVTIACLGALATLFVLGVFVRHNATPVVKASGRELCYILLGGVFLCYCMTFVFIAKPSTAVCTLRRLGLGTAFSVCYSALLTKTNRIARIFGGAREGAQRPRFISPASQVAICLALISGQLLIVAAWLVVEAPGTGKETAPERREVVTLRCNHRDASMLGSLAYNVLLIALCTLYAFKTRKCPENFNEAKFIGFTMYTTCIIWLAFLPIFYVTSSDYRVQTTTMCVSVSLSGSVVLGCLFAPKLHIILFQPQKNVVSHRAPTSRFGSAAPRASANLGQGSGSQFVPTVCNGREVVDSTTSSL
Sequence of rat mGlu3 (P31422 23-879): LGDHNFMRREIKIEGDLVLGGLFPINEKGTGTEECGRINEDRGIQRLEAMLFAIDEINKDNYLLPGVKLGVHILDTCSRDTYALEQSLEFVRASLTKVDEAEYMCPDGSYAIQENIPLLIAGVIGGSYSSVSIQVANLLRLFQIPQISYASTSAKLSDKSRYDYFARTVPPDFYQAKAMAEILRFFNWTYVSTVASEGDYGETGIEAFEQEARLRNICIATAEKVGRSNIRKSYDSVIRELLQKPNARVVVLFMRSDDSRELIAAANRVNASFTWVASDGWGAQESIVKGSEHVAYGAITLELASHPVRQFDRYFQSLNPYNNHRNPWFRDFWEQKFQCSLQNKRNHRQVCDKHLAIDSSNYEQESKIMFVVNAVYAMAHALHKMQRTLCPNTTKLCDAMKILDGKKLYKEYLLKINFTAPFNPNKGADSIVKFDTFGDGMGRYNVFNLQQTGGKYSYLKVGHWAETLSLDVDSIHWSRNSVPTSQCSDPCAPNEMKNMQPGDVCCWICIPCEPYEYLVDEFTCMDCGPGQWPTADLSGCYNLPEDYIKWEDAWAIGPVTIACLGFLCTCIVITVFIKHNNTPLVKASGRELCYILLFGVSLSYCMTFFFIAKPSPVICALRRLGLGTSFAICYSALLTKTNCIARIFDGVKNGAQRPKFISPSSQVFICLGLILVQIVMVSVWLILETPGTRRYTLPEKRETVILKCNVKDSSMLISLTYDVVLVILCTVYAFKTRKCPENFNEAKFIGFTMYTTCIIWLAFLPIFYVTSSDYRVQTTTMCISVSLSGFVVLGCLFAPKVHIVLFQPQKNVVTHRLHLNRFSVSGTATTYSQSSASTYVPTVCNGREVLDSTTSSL
Sequence of mGlu2 (P31421 19-872): as the sequence (P31421 19-872) above
Sequence of mGlu3 (P31422 23-879): as the sequence (P31422 23-879) above

Cn1c(=O)c2ccc(-c3cccnc3)cc2n2nc(-c3ccc(F)cc3)cc12 [7ab]
DMPK properties [1]: similarly poor DMPK properties

Cn1c(=O)c2ccc(-c3cncnc3)cc2n2nc(-c3ccccc3)cc12 [10b, 4-methyl-2-phenyl-8-(pyrimidin-5-yl)pyrazolo[1,5-a]quinazolin-5(4H)-one]
increase in potency at mGlu3 compared to 7d [2]: over 2 fold | mechanism of action at mGlu3 (progressive fold-shift of glutamate response) [2, 9]: acting as a NAM | predicted clearance CLhep, human [3]: 18.7 mL/min/kg | predicted clearance CLhep, rat [4]: 54.7 mL/min/kg | increase in potency at mGlu2 compared to 7d [5]: ~3.5 fold | mechanism of action at mGlu2 (progressive fold-shift of glutamate response) [5, 9]: acting as a NAM | effect on glutamate response at mGlu2 [6]: completely blocked the glutamate response | effect on responses of the other mGlus to glutamate [7]: did not alter the responses | effect on glutamate response at mGlu3 [8]: completely blocked the glutamate response
